HGIII-sPLA2 inh: Inhibits HGIII-sPLA2 liposome hydrolysis, primary screen; QFRET BODIPY PC-A2 liposome hydrolysis, fluorescence; inhibition, % at 12.2 µM; actives 0.56% (n = 370,000);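 active = inhibition above mean plus 3 SD of compounds lying within the high and low control bounds, cut at about 19% in these data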;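 note: 0% = median of test compound wells and 100% = no enzyme DMSO wells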
procasp7 counter: activates human procaspase-7, counter-screen for procaspase-3 activators | P55210 | recombinant procaspase-7, Ac-DEVD-pNA absorbance 405 nm; D23A/D198A/D206A triple mutant, cannot self-cleave; scale: DMSO 0, 5 µM enzyme 100 | activation, % at 8.5 µM | actives 0.093% (n = 330,000);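 active = percent activation above the screen-wide mean plus 3 SD, cut at about 25% in these data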
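Detection: p-Nitroaniline absorbance at 405 nm, read at 0 and 120 min; system: Uncleavable procaspase-7 mutant enzyme; evaluation: % activation from two-timepoint absorbance difference, scaled to controls; times: 1 h enzyme–compound preincubation and 2 h substrate reaction, both 25 °C; buffer or medium: Zinc-free HEPES pH 7.4 with 300 mM NaCl, 0.01% Triton X-100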
PLCg1 inh: PLC-gamma1 (human) inhibition, primary screen; purified PLC-gamma1, fluorogenic substrate, fluorescence; inhibition, % at 12.2 µM; actives 0.84% (n = 370,000); AID 720700
PLCb3 inh: PLC-beta3 (human) inhibition, primary screen | Purified PLC-beta3, fluorogenic substrate, fluorescence | inhibition, % at 12.2 µM | actives 0.18% (n = 370,000) | AID 720704; in the data active = inhibition above about 11%;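 note: 0% = median of compound wells on plate and 100% = full blocker control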
procasp3 activ: procaspase-3 (human) activation | P42574 | recombinant procaspase-3 D3A, Ac-DEVD-pNA absorbance 405 nm | activation, % at 8.5 µM | actives 0.11% (n = 330,000);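 active = activation above the mean of all tested compounds plus 3 SD, cut at about 21% in these data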;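 note: 0% = DMSO alone and 100% = DMSO wells spiked with extra 5 µM PC-3 D3A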
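Assay system: Procaspase-3 D3A mutant, all three cleavage aspartates alanine. Buffer or medium: Zinc-free HEPES saline buffer with Triton X-100. Times: 1 h compound preincubation, 2 h substrate hydrolysis at 25 °C. Measured by: 405 nm absorbance of p-nitroaniline, reads at 0 and 120 min. Read-out basis: percent activation relative to control range. Replicates: singlicate.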
PLCg1 ctr: inhibits human PLC-gamma1 in PLC-beta3 counter-screen | purified PLC-gamma1, fluorogenic substrate, fluorescence | AID 743258 | actives 3.1% (n = 3,300) | shares compounds with PLCg1 inh | inhibition, % at 12.3 µM
PLCb3 confirm: confirmation of human PLC-beta3 inhibitors. purified PLC-beta3, fluorogenic substrate fluorescence. AID 743261. inhibition, % at 12.3 µM. actives 1% (n = 3,300). shares compounds with PLCg1 inh; in the data active = inhibition above about 11%
* = called active by the depositor. Most compounds without a hit are left out; they make up all but 1.6% or so of the library. Cut-off read from the data, not from the text of the source, unless noted: active = inhibition above about 9.5%; inactive = the rest.

How did O=C(c1cc2cccc([N+](=O)[O-])c2oc1=O)N1CCOCC1 do in these assays?
HGIII-sPLA2 inh: 16.7; procasp7 counter: 11.2; PLCg1 inh: 12.3*; PLCb3 inh: -4.6; procasp3 activ: 5.3; PLCg1 ctr: -5.6; PLCb3 confirm: -0.3

What do the screens show for `CC(=O)Nc1cc(S(=O)(=O)Nc2ccccc2C)c(C)cc1C`?
HGIII-sPLA2 inh: 1.9; procasp7 counter: 11.0; PLCg1 inh: 9.8*; PLCb3 inh: 6.0; procasp3 activ: 7.4; PLCg1 ctr: -1.6; PLCb3 confirm: 2.6

Results for O=[N+]([O-])c1ccc(S(=O)(=O)Nc2nnc(C3CCCCC3)s2)cc1 ?
HGIII-sPLA2 inh: -33.0; procasp7 counter: -2.5; PLCg1 inh: -2.2; PLCb3 inh: -11.4; procasp3 activ: -4.0

What do the screens show for `O=C(CCCN1C(=O)/C(=C/c2ccco2)SC1=S)Nc1ccccc1C(=O)O`?
HGIII-sPLA2 inh: -5.0; procasp7 counter: -20.2; PLCg1 inh: -0.4; PLCb3 inh: -29.0; procasp3 activ: -5.6

How did CC(=O)c1ccc2c(c1)C1C=CCC1C(c1cc3c(cc1Br)OCO3)N2 (stereo unspecified) do in these assays?
HGIII-sPLA2 inh: -0.3; procasp7 counter: -8.5; PLCg1 inh: -26.4; PLCb3 inh: -41.5; procasp3 activ: -4.8

Results for O=C(NCc1cccs1)C1CCC(CNS(=O)(=O)c2ccccc2)CC1 (stereo unspecified) ?
HGIII-sPLA2 inh: 0.5; procasp7 counter: 11.6; PLCg1 inh: 12.4*; PLCb3 inh: 4.7; procasp3 activ: 7.6; PLCg1 ctr: 3.9; PLCb3 confirm: 5.2

Results for O=C(COC(=O)CCC(=O)c1ccc(F)cc1)Nc1ccc2[nH]c(=O)[nH]c2c1 ?
HGIII-sPLA2 inh: -23.1; procasp7 counter: 8.1; PLCg1 inh: -3.4; PLCb3 inh: -0.5; procasp3 activ: -1.6

How did CC1CN(C(=S)NC(=O)c2ccccc2)CC(C)O1 (stereo unspecified) do in these assays?
HGIII-sPLA2 inh: -1.2; procasp7 counter: -8.3; PLCg1 inh: 0.6; PLCb3 inh: -3.7; procasp3 activ: -1.7

What do the screens show for `Cc1ccc(-c2[nH]nc(N)c2N=Nc2cccc(Cl)c2C)cc1`?
HGIII-sPLA2 inh: -9.2; PLCg1 inh: 3.5; PLCb3 inh: 1.4

Results for CS(=O)(=O)c1nc([N+](=O)[O-])nn1CCCc1ccccc1 ?
procasp7 counter: -1.6; procasp3 activ: -1.8

How did O=[N+]([O-])c1cccc(-c2c(-c3ccccc3)ncc3ccc(F)cc23)c1 do in these assays?
HGIII-sPLA2 inh: 12.5; procasp7 counter: 15.7; PLCg1 inh: 5.9; PLCb3 inh: 11.3*; procasp3 activ: -4.8; PLCg1 ctr: -2.0; PLCb3 confirm: -2.3

Results for CCNC(=S)NNC(=O)c1ccncc1 ?
HGIII-sPLA2 inh: 2.9; procasp7 counter: -13.8; PLCg1 inh: 0.5; PLCb3 inh: 1.6; procasp3 activ: -5.4

How did CN1CCN(S(=O)(=O)c2ccc(N(C)Cc3cccc(F)c3)nc2)CC1 do in these assays?
HGIII-sPLA2 inh: -2.1; procasp7 counter: 12.3; PLCg1 inh: -3.3; PLCb3 inh: -6.2; procasp3 activ: 1.1

What do the screens show for `O=c1cc(CN2CCN(c3ccccc3F)CC2)c2ccccc2o1`?
HGIII-sPLA2 inh: 11.9; PLCg1 inh: 4.3; PLCb3 inh: 5.5

How did CCN(CC)C(=O)C1=C(C)N(Cc2ccccc2)C(=O)C(CC(=O)NCc2cccs2)C1 (stereo unspecified) do in these assays?
HGIII-sPLA2 inh: 1.0; PLCg1 inh: 1.6; PLCb3 inh: -0.7

What do the screens show for `COC(=O)c1cc(NC(=O)Cc2ccccc2[N+](=O)[O-])cc(C(=O)OC)c1`?
HGIII-sPLA2 inh: -7.7; procasp7 counter: 1.2; PLCg1 inh: 1.9; PLCb3 inh: 2.8; procasp3 activ: 10.1

How did COC(=O)C1CCCN1C(=O)COc1ccc(Br)cc1Cl (stereo unspecified) do in these assays?
HGIII-sPLA2 inh: -4.5; procasp7 counter: 4.7; PLCg1 inh: 14.1*; PLCb3 inh: 8.1; procasp3 activ: 8.5; PLCg1 ctr: -8.1; PLCb3 confirm: -117.9

Results for Cc1ccc(S(=O)(=O)N2O[C@@H](c3ccccc3)C[C@H]2CON2C(C)(C)CCCC2(C)C)cc1 ?
HGIII-sPLA2 inh: 10.5; PLCg1 inh: 11.4*; PLCb3 inh: 12.6*; PLCg1 ctr: -0.4; PLCb3 confirm: -5.4

How did O=C(CCN1C(=O)/C(=C\c2ccco2)SC1=S)Nc1ccc(C(=O)O)c(O)c1 do in these assays?
HGIII-sPLA2 inh: -18.3; procasp7 counter: -14.0; PLCg1 inh: 37.4*; PLCb3 inh: -6.7; procasp3 activ: -14.0; PLCg1 ctr: 13.7*; PLCb3 confirm: -25.0

What do the screens show for `Brc1ccc(-c2csc(/N=C/N3CCCC3)n2)cc1`?
HGIII-sPLA2 inh: -3.1; procasp7 counter: -4.6; PLCg1 inh: 1.1; PLCb3 inh: -3.1; procasp3 activ: 8.9

How did O=C(NCCN1C(=O)CSC1=O)C1CC(=O)N(c2ccccc2)C1 (stereo unspecified) do in these assays?
HGIII-sPLA2 inh: 6.5; procasp7 counter: 9.1; PLCg1 inh: 10.2*; PLCb3 inh: 1.8; procasp3 activ: 7.0; PLCg1 ctr: -5.9; PLCb3 confirm: -0.8

Results for O=c1cc(-c2ccccc2)nc(SCCOc2ccccc2Cl)[nH]1 ?
HGIII-sPLA2 inh: -3.7; procasp7 counter: 6.0; PLCg1 inh: 11.6*; PLCb3 inh: 0.2; procasp3 activ: 2.8; PLCg1 ctr: -2.8; PLCb3 confirm: -10.3

How did O=C(Cn1nnc(-c2ccccc2NC(=O)C2CC2)n1)NC1CCCCC1 do in these assays?
HGIII-sPLA2 inh: 14.3; procasp7 counter: -12.7; PLCg1 inh: 11.0*; PLCb3 inh: 2.8; procasp3 activ: 11.6; PLCg1 ctr: -7.2; PLCb3 confirm: -3.7

Results for CC(C)(C)c1ccc(-c2nnc(SCC(=O)c3ccc([N+](=O)[O-])cc3)n2-c2ccc(Cl)cc2)cc1 ?
HGIII-sPLA2 inh: -10.6; PLCg1 inh: -1.9; PLCb3 inh: 0.3

What do the screens show for `O=C(O)CS(=O)CC(=O)Nc1cccc(C(F)(F)F)c1` (stereo unspecified)?
HGIII-sPLA2 inh: 0.6; procasp7 counter: 7.6; PLCg1 inh: 19.6*; PLCb3 inh: 2.5; procasp3 activ: 0.3; PLCg1 ctr: 25.4*; PLCb3 confirm: -1.5
